Measurements as given in ChEMBL document CHEMBL5055621, “Synthesis and Characterization of the Novel Rodent-Active and CNS-Penetrant P2X7 Receptor Antagonist Lu AF27139” (J Med Chem, 2021).

Experiments:
[1] = molecular target: Cytochrome P450 2C19 (Homo sapiens, UniProt P33261); test: Inhibition of CYP2C19 (unknown origin) upto 25 uM; type: ADME
[2] = molecular target: Cytochrome P450 2D6 (Homo sapiens, UniProt P10635); test: Inhibition of CYP2D6 (unknown origin) upto 25 uM; type: ADME
[3] = Free plasma concentration in rat at 3 mg/kg, po after 1 hr by ex vivo equilibrium dialysis; type: ADME, organism-based
Method in brief: (§1)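 Male Sprague–Dawley rats were dosed orally at 1–100 mg/kg, and total plasma concentration was measured at 1 and 2 h. This was multiplied by fraction unbound from ex vivo equilibrium dialysis; mean ± SEM, n = 3 animals.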

[4] = Efflux ratio of permeability across basolateral to apical side over apical to basolateral side in MDCK2-MDR1 cells; type: ADME, cell-based, Canis lupus familiaris; conditions: dog, MDCK-MDR1
Method in brief: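 MDR1-MDCK monolayers; permeability measured in both A-to-B and B-to-A directions, in triplicate. Efflux ratio taken as B:A over A:B permeation.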

[5] = Tmax in female mouse at 100 mg/kg, po after 14 days; conditions: in vivo
[6] = molecular target: Cytochrome P450 3A4 (Homo sapiens, UniProt P08684); test: Time dependent inhibition of CYP3A4 (unknown origin) upto 25 uM; type: ADME
Cytochrome P450 3A4, sequence (P08684 whole entry): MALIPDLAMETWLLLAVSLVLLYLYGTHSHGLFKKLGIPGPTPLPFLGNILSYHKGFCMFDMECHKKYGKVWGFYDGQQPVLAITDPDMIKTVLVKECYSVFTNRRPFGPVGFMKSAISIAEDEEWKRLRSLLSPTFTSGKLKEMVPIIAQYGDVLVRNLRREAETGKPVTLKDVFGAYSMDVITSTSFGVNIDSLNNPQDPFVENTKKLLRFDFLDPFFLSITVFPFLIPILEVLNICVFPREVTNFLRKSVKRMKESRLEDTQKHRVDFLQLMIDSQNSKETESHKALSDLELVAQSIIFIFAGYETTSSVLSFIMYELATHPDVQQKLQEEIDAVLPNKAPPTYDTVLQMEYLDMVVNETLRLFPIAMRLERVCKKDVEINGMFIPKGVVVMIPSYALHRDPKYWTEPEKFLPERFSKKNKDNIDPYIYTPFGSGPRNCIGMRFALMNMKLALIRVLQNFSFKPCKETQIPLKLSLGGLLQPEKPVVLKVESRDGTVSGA

[7] = Free plasma concentration in rat at 10 mg/kg, po after 1 hr by ex vivo equilibrium dialysis; type: ADME, organism-based; method in brief: as §1
[8] = Half life in rat at 1 mg/kg, iv and 2 mg/kg, po; type: ADME, organism-based; conditions: in vivo
Method in brief: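 Rats received 1 mg/kg iv or 2 mg/kg po. The plasma concentration–time profile was analysed by a noncompartmental model to give half-life, Cmax, Tmax and absolute oral bioavailability.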

[9] = molecular target: T1, Cytochrome P450 1A2 (Homo sapiens, UniProt P05177); test: Time dependent inhibition of CYP1A2 (unknown origin) upto 25 uM; type: ADME
T1 sequence (P05177 whole entry): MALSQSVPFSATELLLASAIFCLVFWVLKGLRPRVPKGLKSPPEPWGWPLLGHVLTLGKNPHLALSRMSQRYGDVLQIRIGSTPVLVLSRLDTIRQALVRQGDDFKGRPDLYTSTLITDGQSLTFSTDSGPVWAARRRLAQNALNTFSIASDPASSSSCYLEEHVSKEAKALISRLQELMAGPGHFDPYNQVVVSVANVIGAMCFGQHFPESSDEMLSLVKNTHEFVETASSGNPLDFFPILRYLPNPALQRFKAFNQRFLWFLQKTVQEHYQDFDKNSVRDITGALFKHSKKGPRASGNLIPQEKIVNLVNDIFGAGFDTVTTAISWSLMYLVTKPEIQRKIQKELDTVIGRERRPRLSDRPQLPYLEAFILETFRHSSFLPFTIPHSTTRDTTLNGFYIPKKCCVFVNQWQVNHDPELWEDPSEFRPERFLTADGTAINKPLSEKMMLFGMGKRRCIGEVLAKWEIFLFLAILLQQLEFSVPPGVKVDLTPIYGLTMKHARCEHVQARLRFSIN

[10] = AUC (0 to 8 hr) in male rat at 3 mg/kg, po after 7 days; type: ADME, organism-based; design: dose 3 mg/kg, time 7 day, route po; conditions: in vivo
Method in brief: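 Oral dosing in male Sprague-Dawley rats (150−200 g, 7-day acclimation, standard housing) in a 7-day exploratory toxicology study.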

[11] = AUC (0 to 8 hrs) in female mouse at 100 mg/kg, po after 14 days; conditions: in vivo
[12] = system: Rattus norvegicus; test: Reduction in LPS/BzATP-induced IL-1beta release in icv dosed Sprague-Dawley rat frontal cortex assessed as minimal effective dose pretreated 1 hr before BzATP stimulus; type: functional; conditions: read-out: MED
Method in brief: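 Rats and mice with frontal cortex microdialysis probes and a lateral ventricle cannula received icv LPS (rat 3 μg/5 μL; mouse 0.1 μg/3 μL), and 1 h later oral compound in 20% HP-β-cyclodextrin. BzATP icv (rat 50 μg; mouse 5 μg) followed 1 h later.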

[13] = Inhibition of BzATP-induced current in rat primary microglia cells measured after repeated BzATP treatment at -60 mV at 100 nM by whole cell patch clamp assay relative to control; type: functional
Method in brief: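 Rat primary microglia were whole-cell patch-clamped at −60 mV (external pH 7.4 with 1.8 mM CaCl2; CsCl/EGTA internal pH 7.2). Currents came from 10 s applications of 300 μM BzATP, applied repeatedly. Compound was applied by gravity via capillary for 60 s, and inhibition was taken relative to the control response.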

[14] = molecular target: Sodium channel protein type 5 subunit alpha (Homo sapiens, UniProt Q14524); test: Inhibition of human Nav1.5 at 10 uM
Sodium channel protein type 5 subunit alpha, sequence (Q14524 whole entry): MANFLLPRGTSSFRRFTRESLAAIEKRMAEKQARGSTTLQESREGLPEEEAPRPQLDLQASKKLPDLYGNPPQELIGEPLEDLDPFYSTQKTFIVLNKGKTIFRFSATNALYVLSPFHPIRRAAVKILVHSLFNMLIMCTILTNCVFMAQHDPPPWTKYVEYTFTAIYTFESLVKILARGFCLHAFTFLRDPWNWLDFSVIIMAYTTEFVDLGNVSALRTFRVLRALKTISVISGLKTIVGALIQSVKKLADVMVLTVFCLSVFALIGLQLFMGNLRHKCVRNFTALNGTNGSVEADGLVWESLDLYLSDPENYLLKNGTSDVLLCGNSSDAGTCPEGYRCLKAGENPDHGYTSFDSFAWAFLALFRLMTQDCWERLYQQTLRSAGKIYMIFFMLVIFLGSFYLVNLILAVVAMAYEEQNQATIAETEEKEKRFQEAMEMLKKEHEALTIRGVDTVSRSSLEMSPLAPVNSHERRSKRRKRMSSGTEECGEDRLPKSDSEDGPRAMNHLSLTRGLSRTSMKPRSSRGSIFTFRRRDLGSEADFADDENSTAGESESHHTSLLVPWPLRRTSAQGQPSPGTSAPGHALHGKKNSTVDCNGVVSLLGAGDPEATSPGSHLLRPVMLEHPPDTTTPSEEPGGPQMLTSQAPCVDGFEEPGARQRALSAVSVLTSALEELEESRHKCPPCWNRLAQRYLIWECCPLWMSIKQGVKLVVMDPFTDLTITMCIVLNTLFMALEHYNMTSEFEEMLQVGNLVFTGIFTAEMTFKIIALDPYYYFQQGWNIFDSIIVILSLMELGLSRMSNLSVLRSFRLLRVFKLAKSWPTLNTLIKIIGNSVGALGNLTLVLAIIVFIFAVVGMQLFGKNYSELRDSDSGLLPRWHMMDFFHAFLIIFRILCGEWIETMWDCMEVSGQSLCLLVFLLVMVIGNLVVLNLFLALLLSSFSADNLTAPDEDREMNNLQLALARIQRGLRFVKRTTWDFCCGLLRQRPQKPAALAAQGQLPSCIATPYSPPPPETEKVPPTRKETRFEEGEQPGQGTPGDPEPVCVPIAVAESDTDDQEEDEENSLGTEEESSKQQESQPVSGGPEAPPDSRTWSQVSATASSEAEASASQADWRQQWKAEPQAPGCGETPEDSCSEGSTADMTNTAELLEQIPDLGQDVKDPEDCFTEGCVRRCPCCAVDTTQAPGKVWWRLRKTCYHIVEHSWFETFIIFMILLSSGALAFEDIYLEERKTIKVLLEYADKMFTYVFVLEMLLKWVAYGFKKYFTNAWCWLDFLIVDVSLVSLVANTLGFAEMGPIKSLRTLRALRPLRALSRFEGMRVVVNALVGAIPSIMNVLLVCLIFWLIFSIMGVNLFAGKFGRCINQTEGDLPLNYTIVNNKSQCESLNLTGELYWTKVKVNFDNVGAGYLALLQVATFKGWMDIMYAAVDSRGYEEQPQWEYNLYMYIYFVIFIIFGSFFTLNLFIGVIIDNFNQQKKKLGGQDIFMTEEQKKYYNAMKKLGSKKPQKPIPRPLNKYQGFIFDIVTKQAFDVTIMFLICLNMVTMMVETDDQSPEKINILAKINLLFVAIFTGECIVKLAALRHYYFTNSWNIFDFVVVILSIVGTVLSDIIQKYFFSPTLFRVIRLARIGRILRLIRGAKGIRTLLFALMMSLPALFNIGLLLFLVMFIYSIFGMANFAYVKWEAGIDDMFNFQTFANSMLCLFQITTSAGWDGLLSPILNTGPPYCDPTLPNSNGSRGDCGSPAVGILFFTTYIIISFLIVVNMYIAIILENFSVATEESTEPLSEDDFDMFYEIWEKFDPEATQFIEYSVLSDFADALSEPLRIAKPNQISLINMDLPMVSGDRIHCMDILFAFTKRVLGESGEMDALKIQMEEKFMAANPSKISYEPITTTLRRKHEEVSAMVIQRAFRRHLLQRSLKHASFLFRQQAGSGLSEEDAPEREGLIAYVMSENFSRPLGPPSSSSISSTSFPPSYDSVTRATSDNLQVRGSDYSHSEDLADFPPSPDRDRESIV
Method in brief: (§2)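 Human Nav1.5, Cav1.2 and KCNQ1/minK channels were tested at 10 μM.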

[15] = molecular target: T2, Potassium voltage-gated channel subfamily KQT member 1 (Homo sapiens, UniProt P51787); test: Inhibition of human KCNQ1 at 10 uM; method in brief: as §2
T2 sequence (P51787 whole entry): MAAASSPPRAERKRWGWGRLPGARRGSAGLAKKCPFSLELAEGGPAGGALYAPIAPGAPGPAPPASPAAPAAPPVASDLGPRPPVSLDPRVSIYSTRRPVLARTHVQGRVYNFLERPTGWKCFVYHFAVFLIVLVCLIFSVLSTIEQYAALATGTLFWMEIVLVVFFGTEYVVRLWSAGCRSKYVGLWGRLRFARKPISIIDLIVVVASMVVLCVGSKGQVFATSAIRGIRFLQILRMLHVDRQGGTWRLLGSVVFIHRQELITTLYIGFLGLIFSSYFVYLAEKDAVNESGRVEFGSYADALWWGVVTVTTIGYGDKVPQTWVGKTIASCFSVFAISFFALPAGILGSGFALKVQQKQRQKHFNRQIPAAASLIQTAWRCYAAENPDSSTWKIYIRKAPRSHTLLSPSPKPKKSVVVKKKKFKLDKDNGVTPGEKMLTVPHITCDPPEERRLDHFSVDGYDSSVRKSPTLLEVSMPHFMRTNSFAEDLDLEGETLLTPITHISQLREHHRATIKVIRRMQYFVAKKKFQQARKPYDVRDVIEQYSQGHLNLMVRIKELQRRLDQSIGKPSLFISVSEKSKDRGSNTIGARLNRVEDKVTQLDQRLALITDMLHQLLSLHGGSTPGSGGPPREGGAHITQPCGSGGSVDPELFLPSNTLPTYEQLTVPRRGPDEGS

[16] = in vitro; conditions: rat, liver microsomes

Cytochrome P450 2D6, sequence (P10635 whole entry): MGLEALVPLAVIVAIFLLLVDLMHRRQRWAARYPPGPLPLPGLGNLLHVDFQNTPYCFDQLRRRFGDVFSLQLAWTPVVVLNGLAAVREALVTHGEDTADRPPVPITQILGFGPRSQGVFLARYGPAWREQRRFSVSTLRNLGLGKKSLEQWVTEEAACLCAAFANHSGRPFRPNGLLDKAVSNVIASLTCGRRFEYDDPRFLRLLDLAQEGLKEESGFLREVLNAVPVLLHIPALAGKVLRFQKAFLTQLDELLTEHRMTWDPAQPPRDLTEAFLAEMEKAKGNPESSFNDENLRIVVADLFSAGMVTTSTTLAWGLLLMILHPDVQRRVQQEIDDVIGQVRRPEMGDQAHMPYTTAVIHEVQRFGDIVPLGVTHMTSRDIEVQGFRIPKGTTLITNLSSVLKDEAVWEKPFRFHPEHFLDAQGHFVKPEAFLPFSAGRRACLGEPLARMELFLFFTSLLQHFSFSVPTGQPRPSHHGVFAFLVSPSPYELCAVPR
Cytochrome P450 2C19, sequence (P33261 whole entry): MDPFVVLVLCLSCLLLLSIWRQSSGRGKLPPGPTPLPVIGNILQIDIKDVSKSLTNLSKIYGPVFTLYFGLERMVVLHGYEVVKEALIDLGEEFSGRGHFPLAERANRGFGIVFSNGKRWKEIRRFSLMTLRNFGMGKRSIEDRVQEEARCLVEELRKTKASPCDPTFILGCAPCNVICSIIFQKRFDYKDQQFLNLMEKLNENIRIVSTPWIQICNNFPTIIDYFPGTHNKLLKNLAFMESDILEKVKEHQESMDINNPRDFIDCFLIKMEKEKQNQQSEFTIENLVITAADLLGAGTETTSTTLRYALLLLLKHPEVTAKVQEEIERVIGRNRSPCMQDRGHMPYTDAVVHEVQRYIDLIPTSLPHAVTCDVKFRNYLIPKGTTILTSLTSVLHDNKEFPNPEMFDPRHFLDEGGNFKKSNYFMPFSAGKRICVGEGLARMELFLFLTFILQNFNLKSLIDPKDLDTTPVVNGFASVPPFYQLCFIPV

With O=C(NC[C@H](c1ccc(Cl)cc1)N1CCOCC1)c1sc(-c2ncccn2)nc1C(F)(F)F the “inhibition (INH)” value [1] was “Not Active”, the “inhibition (INH)” value [2] was “Not Active” and the “Cp(f)” value [3] was 71.2 nM. For the same compound, the efflux ratio [4] was 0.81, the Tmax [5] was 1 h and the TDI [6] was “Not Active”. The “Cp(f)” value [7] was 381 nM, the half-life [8] was 2.7 h and the TDI [9] was “Not Active”. The AUC at 168 h [10] was 7.16 µM·h, the AUC at 336 h [11] was 131 µM·h and the minimal effective dose [12] was 3 mg/kg. The inhibition at 0.1 µM [13] was 80%, the “inhibition (INH)” value [14] was “Not Active” and the “inhibition (INH)” value [15] was “Not Active”. The CLint scaled at 1 h, 1 µM [16] was 85 mL/min/kg.
